In ChEMBL document CHEMBL3603801 (J Med Chem, 2015):

What was measured:
[1] = Volume of distribution at steady state in rat at 0.5 mg/kg, iv; assay type: ADME, organism-based; conditions: in vivo, read-out: Vdss
[2] = Ratio of drug level in rat cerebrospinal fluid to plasma at 0.5 mg/kg, iv after 2 hrs; assay type: ADME, organism-based, CSF/Plasma; conditions: cerebrospinal fluid and plasma
[3] = Ratio of drug level in rat brain to plasma at 0.5 mg/kg, iv after 2 hrs; assay type: ADME, organism-based; conditions: brain and plasma, read-out: BPR
How it was run: (§1)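 Rats given 0.5 mg/kg iv in 10% DMA + 10% Solutol HS15 + 80% saline, or for some compounds 10% DMA + 10% Solutol HS15 + 80% (30% (2-hydroxypropyl)-β-cyclodextrin in saline). Brain:plasma and CSF:plasma ratios taken at 0.5 and 2 h; quantification limit 1.00 ng/mL.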

[4] = Ratio of drug level in rat cerebrospinal fluid to plasma at 0.5 mg/kg, iv after 0.5 hrs; assay type: ADME, organism-based, CSF/Plasma; conditions: cerebrospinal fluid and plasma; how it was run: as §1
[5] = Ratio of drug level in rat brain to plasma at 0.5 mg/kg, iv after 0.5 hrs; assay type: ADME, organism-based; conditions: brain and plasma, read-out: BPR; how it was run: as §1
[6] = Oral bioavailability in rat; assay type: ADME, organism-based; conditions: in vivo
[7] = Apparent permeability across apical to basolateral side of human Caco2 cells; assay type: ADME, cell-based; conditions: Caco-2
How it was run: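 Caco-2 monolayer; apparent permeability measured in the apical-to-basolateral direction, with efflux ratio also reported.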

Row | Vd [1] | Kp at 2 h [2] | Kp at 2 h [3] | Kp at 0.5 h [4] | Kp at 0.5 h [5] | Structure (SMILES) | bioavailability [6] | Papp A→B [7]
1 | 2.5 L/kg | 0.01 | 1.9 | 0.02 | 1.7 | Cc1cc(C#N)cc(-c2cc(-n3cccn3)ncn2)c1 |  | 
2 | 4.4 L/kg |  | 1.9 | 0.01 | 1.7 | N#Cc1cc(Cl)cc(-c2cc(-c3ccccn3)ncn2)c1 |  | 
3 | 3.3 L/kg | 0.07 | 8.2 | 0.04 | 5.5 | N#Cc1cc(C#N)cc(-c2cc(-c3ccc(F)cn3)ncn2)c1 |  | 
4 | 4.9 L/kg |  | 6.7 | 0.01 | 4.7 | N#Cc1ccc(-c2cc(-c3cc(Cl)cc(C#N)c3)ncn2)nc1 |  | 

Row | Structure (SMILES) | Vd [1] | Kp at 2 h [2] | Kp at 2 h [3] | Kp at 0.5 h [4] | Kp at 0.5 h [5] | bioavailability [6] | Papp A→B [7]
5 | N#Cc1cc(Cl)cc(-c2cc(-c3ccc(F)cn3)ncn2)c1 | 3.7 L/kg |  | 2.7 | 0.01 | 2.9 | 100% | 13 ×10⁻⁶ cm/s
